Assay [1] concerns STK40 kinase-homology domain (aa 22–339). As to the kind of experiment: Thermal shift assay. The note with it: summary statement (Highlights). It is filed as binding, human.
Assay [2] concerns partially purified full-length STK40. To be noted: single ATP concentration (0.2mM); ref Murphy et al., 2014; cited from earlier work.
Another assay has as its system COP1 WD40 domain. As to the kind of experiment: Flag-immunoprecipitation. It is filed as cell-based, human. To be noted: 293T cells; anti-Flag IP, western blot anti-COP1; Figure 1C lanes 6–8. (In general: Immunoblotting shows a protein as a band on a membrane.)
For another assay, the system named is endogenous COP1. As to the kind of experiment: Flag-immunoprecipitation in 293T cells: endogenous COP1. The assay is classed as cell-based, human. The note with it: anti-Flag IP, western blot anti-COP1, Figure 1C, black arrow. The method in brief:
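Human 293T cells grown in standard medium were transiently transfected with Flag-tagged STK40 constructs in pcDNA3.0 plus COP1 in pTriEx1.1. Lysates and eluates were run on 4–20% gradient gels and immunoblotted for Flag and COP1.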

The target in assay [3] is T1, purified human COP1 WD40 β propeller (386-731) (human, UniProt Q8NHY2 386-731). As to the kind of experiment: fluorescence polarisation.
Assay [4] has as its target COP1 WD40 domain (386–731). It is filed as binding, human. To be noted: same competition assay; 25 nM FITC-peptide, 1500 nM COP1 WD40 (386–731).
Assay [5] addresses T1, purified human COP1 WD40 β propeller …. As to the kind of experiment: fluorescence polarisation. The source holds these as a separate data set.

Ends that are not written are not given here. * marks the point of attachment. FITC = O=C1OC2(c3ccc(O)cc3Oc3cc(O)ccc32)c2ccc(NC(=S)*)cc21

T1 sequence (Q8NHY2 386-731): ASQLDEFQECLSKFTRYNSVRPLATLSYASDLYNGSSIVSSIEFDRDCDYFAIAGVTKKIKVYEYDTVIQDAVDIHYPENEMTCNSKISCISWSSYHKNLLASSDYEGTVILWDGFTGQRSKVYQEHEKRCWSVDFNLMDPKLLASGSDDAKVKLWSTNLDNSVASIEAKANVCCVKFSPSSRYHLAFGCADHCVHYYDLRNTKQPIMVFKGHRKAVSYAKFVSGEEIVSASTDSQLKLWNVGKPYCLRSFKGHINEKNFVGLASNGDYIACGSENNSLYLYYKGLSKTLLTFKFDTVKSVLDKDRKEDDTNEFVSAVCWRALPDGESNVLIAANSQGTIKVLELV

Consider `Nc1ncnc2c1ncn2[C@@H]1O[C@H](COP(=O)(O)OP(=O)(O)OP(=O)(O)O)[C@@H](O)[C@H]1O` [ATP], for which the “ATP binding by STK40 kinase homology domain” value in assay [1] is recorded as “does not bind ATP”. In addition, in assay [2], the “ATP binding by full-length STK40” value is “no ATP binding”.
For the molecule “SSLSGPLQVVPDI [12 residue peptide fused to GFP]”, the “association with / recovery of COP1 WD40 domain” value in the assay with COP1 WD40 domain was “recovers the COP1 WD40 domain, but less efficiently than full-length STK40”.

B1: Full-length STK40: N-terminal Flag-tagged full-length STK40 (FLAG, HA tags in HeLa tandem IP) (protein)
chain: MKRRASDRGAGETSARAKALGSGISGNNAKRAGPFILGPRLGNSPVPSIVQCLARKDGTDDFYQLKILTLEERGDQGIESQEERQGKMLLHTEYSLLSLLHTQDGVVHHHGLFQDRTCEIVEDTESSRMVKKMKKRICLVLDCLCAHDFSDKTADLINLQHYVIKEKRLSERETVVIFYDVVRVVEALHQKNIVHRDLKLGNMVLNKRTHRITITNFCLGKHLVSEGDLLKDQRGSPAYISPDVLSGRPYRGKPSDMWALGVVLFTMLYGQFPFYDSIPQELFRKIKAAEYTIPEDGRVSENTVCLIRKLLVLDPQQRLAAADVLEALSAIIASWQSLSSLSGPLQVVPDIDDQMSNADSSQEAKVTEECSQYEFENYMRQQLLLAEEKSSIHDARSWVPKRQFGSAPPVRRLGHDAQPMTSLDTAILAQRYLRK
modifications: left off: Flag, N-terminal, kept
For B1, in the assay on endogenous COP1, the “immunoprecipitation with endogenous COP1” value was “immunoprecipitates with endogenous COP1”.

B2: KHD: construct of STK40 containing only the central kinase homology domain (KHD) (protein)
chain: SGISGNNAKRAGPFILGPRLGNSPVPSIVQCLARKDGTDDFYQLKILTLEERGDQGIESQEERQGKMLLHTEYSLLSLLHTQDGVVHHHGLFQDRTCEIVEDTESSRMVKKMKKRICLVLDCLCAHDFSDKTADLINLQHYVIKEKRLSERETVVIFYDVVRVVEALHQKNIVHRDLKLGNMVLNKRTHRITITNFCLGKHLVSEGDLLKDQRGSPAYISPDVLSGRPYRGKPSDMWALGVVLFTMLYGQFPFYDSIPQELFRKIKAAEYTIPEDGRVSENTVCLIRKLLVLDPQQRLAAADVLEALSAIIASWQSLS
modifications: left off: His tag, N-terminal, cleaved
As to B2, in the assay on COP1 WD40 domain, the “association with / recovery of COP1 WD40 domain” value is “unable to recover detectable quantities of the COP1 WD40 domain”.

B3: purified STK40 KHD+20 (22-359) (domain or fragment, human, UniProt Q8N2I9 22-359, looked up)
chain: SGISGNNAKRAGPFILGPRLGNSPVPSIVQCLARKDGTDDFYQLKILTLEERGDQGIESQEERQGKMLLHTEYSLLSLLHTQDGVVHHHGLFQDRTCEIVEDTESSRMVKKMKKRICLVLDCLCAHDFSDKTADLINLQHYVIKEKRLSERETVVIFYDVVRVVEALHQKNIVHRDLKLGNMVLNKRTHRITITNFCLGKHLVSEGDLLKDQRGSPAYISPDVLSGRPYRGKPSDMWALGVVLFTMLYGQFPFYDSIPQELFRKIKAAEYTIPEDGRVSENTVCLIRKLLVLDPQQRLAAADVLEALSAIIASWQSLSSLSGPLQVVPDIDDQMSNAD
B3 displayed a Ki in assay [3] of 1200 ± 100 nM.

B4: KHD containing a C-terminal extension of 20 amino acids: KHD containing a C-terminal extension of 20 amino acids encompassing the COP1-binding peptide (protein)
chain: SGISGNNAKRAGPFILGPRLGNSPVPSIVQCLARKDGTDDFYQLKILTLEERGDQGIESQEERQGKMLLHTEYSLLSLLHTQDGVVHHHGLFQDRTCEIVEDTESSRMVKKMKKRICLVLDCLCAHDFSDKTADLINLQHYVIKEKRLSERETVVIFYDVVRVVEALHQKNIVHRDLKLGNMVLNKRTHRITITNFCLGKHLVSEGDLLKDQRGSPAYISPDVLSGRPYRGKPSDMWALGVVLFTMLYGQFPFYDSIPQELFRKIKAAEYTIPEDGRVSENTVCLIRKLLVLDPQQRLAAADVLEALSAIIASWQSLSSLSGPLQVVPDIDDQMSNAD
modifications: left off: His tag, N-terminal, cleaved
For the molecule B4, in assay [4], the “apparent Ki relative to isolated STK40 peptide (in words)” value is listed as “lower apparent Ki than the isolated peptide”.
The molecule {FITC}-SSLSGPLQVVPD [STK40 peptide FITC-SSLSGPLQVVPD] returned a Kd in assay [5] of 3100 ± 600 nM.

What is called Ki is a dissociation constant, usually derived from enzyme kinetics or from competition with a known ligand. The term Kd denotes the free concentration of one partner at which half of the binding sites on the other are occupied at equilibrium, for simple one-to-one binding. Read a high Kd as a looser complex.

(Values after PMC5299031 (Structure (London, England : 1993), 2017).)
